Screens (PubChem)
This is a sample that favours compounds with a hit; in the whole collection about 1.9% have one here.
procasp3 activ: procaspase-3 (human) activation; P42574; recombinant procaspase-3 D3A, Ac-DEVD-pNA absorbance 405 nm; activation, % at 8.5 µM; actives 0.11% (n = 330,000);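 active = activation above the mean of all tested compounds plus 3 SD, cut at about 21% in these data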;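 also: 0% = DMSO alone and 100% = DMSO wells spiked with extra 5 µM PC-3 D3A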
Target sequence (P42574 whole entry D9A/D28A/D175A): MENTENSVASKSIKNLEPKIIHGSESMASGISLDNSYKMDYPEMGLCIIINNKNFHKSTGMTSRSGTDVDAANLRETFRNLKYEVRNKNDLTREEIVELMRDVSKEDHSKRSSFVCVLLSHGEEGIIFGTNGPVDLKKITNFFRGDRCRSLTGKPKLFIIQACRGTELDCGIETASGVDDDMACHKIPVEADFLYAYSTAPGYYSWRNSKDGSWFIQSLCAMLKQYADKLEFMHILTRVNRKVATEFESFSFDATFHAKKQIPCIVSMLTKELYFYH
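Assay system – Procaspase-3 D3A mutant · Benchmarks – DMSO low control, extra-enzyme high control · Technique – 405 nm absorbance of p-nitroaniline, reads at 0 and 120 min · Doses – 8.5 µM nominal · Measure – % activation between DMSO and enzyme-spiked controls · Also added – Ac-DEVD-pNA chromogenic peptide substrate · Schedule – 1 h compound preincubation, 2 h substrate hydrolysis at 25 °C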
HIF act: HIF pathway transcriptional activation; actives 0.32% (n = 300,000); activation, % at 7.5 µM (by protocol); U2OS HRE-luciferase reporter, luminescence; normalized: DMSO 0%, desferrioxamine 100%;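 active = mean activation of at least 10% of the iron chelator positive control signal, with at least half of replicates also reaching 10%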
Calb FLC: affects C. albicans growth with fluconazole; AID 1979; actives 0.57% (n = 300,000); C. albicans CaCi-2 + fluconazole, Alamar Blue growth, 48 h; growth inhibition, % (concentration not given with the values);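 active = growth inhibition above about 58% in most replicates, limit read from the data, passing the limit was not always enough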;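 also: all wells also contain fluconazole at 8 µg/ml as a sub-toxic cotreatment; 0% = median of DMSO wells and 100% = median of geldanamycin control wells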
Neddylation inh: inhibitors of human cullin neddylation; actives 0.58% (n = 360,000); P61081+Q13564; AID 651699; TR-FRET cullin neddylation, biochemical; inhibition, % at 25 µM; in the data active = inhibition above about 36%
proCasp7 act: counter-screen for procaspase-3 activators: activators of human procaspase-7. AID 463210. recombinant procaspase-7, Ac-DEVD-pNA absorbance 405 nm; D23A/D198A/D206A triple mutant, cannot self-cleave; scale: DMSO 0, 5 µM enzyme 100. P55210. activation, % at 8.5 µM. actives 0.093% (n = 330,000);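 active = percent activation above the screen-wide mean plus 3 SD, cut at about 25% in these data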
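Assay system: Uncleavable procaspase-7 mutant enzyme | Input: 2 µM procaspase-7 mutant as dispensed | Timing: 1 h compound preincubation, 2 h substrate cleavage, 25 °C | Repeats: One well per compound | Control set: DMSO wells as 0%, DMSO with 5 µM added PC-7 as 100% | Technique: Epi-absorbance of released pNA at 405 nm, two timepoints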
GAA850 FXN act: frataxin GAA850 promoter activation | HEK293 lucGAA850 FXN promoter luciferase reporter, 24 h; percent of 10 µM SAHA response | activation, % at 6 µM | actives 0.56% (n = 360,000);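 active = activation above the average of all compounds screened plus 3 SD, cutoff fixed separately per campaign, cut at about 7.5% in these data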;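 also: 0% = DMSO wells and 100% = 10 µM SAHA wells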
GAA30 counter: GAA30 FXN promoter activation counter-screen; shares compounds with GAA850 FXN act; HEK293 lucGAA30 FXN promoter luciferase, 24 h; DMSO = 0%, 5 µM ipriflavone = 100%; activation, % at 6 µM; actives 66% (n = 1,900);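 active = mean activation above the mean of solvent-only control wells plus 3 SD, cut at about 22% in these data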;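 also: counterscreen of GAA850 promoter hits where activity marks nonselective or luminescence artifacts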
GAA850 confirm: confirmation of GAA850 frataxin (FXN) promoter activators. shares compounds with GAA850 FXN act. HEK293 lucGAA850 FXN promoter luciferase reporter, 24 h; 100% = activation by SAHA. activation, % at 6 µM. actives 86% (n = 1,900). AID 588351;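 active = mean activation above a set limit taken from the primary screen, cut at about 8% in these data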;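 also: 0% = DMSO wells and 100% = 10 µM SAHA wells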
* hit, by the source's call; · = not tested or not shown.

SMILES	procasp3 activ	HIF act	Calb FLC	Neddylation inh	proCasp7 act	GAA850 FXN act	GAA30 counter	GAA850 confirm
CCOc1ccccc1/C=N/NC(=O)c1c(C)nc2ccc(Br)cn12	10	-1	1	7	0	-1	·	·
O=C(Nc1ccccc1)c1cc(C2CCCCN2C(=O)c2ccccc2)on1 (stereo not drawn)	·	·	·	4	·	-1	·	·
O=C(C[C@@H]1CC[C@H](NC(=O)c2ccc3c(c2)OCO3)[C@@H](CO)O1)NCc1ccc(F)cc1	·	·	·	4	·	·	·	·
O=C(N/N=C(\c1ccccc1)c1cccnc1)c1ccc(O)cc1	12	-1	-1	-3	1	1	·	·
Oc1ccc(-c2cn3ccccc3n2)cc1O	-8	45*	1	6	-8	8.9*	109*	33*
CCOC(=O)c1sc2nccc(N(C)C)c2c1N=CNOC	1	1	6	21	-8	-3	·	·
Cc1ccccc1CS(=O)(=O)c1nnc([C@H](Cc2ccccc2)NC(=O)OC(C)(C)C)o1	-16	-3	-8	-2	-20	12*	-21	6
COc1ccc(CCN2C(=O)CCC2(C)c2nnnn2Cc2ccccc2)cc1OC (stereo not drawn)	·	·	·	8	·	·	·	·
COc1ccc(/C=C/c2nc(-c3ccccc3O)n[nH]2)cc1	8	3	-15	29	-3	7.6*	94*	23*
COc1ccc2oc(C(=O)OCC(=O)Nc3ccc(NC(C)=O)cc3)c(C)c2c1	15	0	·	1	4	2	·	·
CCN(CC)c1ccc(/C=N/NC(=O)c2ccc(Br)o2)cc1	-8	3	23	·	-11	1	·	·
CCOC(=O)c1sc(-c2ccccc2)cc1N	-5	1	-49	11	-7	8.9*	87*	23*
N#C/C(=C/c1ccco1)c1nc2ccccc2s1	3	2	1	-32	-9	7.7*	142*	45*
COc1ccc(C2CC(c3cccc(Br)c3)=NN2c2ccc(S(N)(=O)=O)cc2)cc1 (stereo not drawn)	-4	·	·	·	-42	-1	·	·
CC(=NNC(=S)Nc1ccccc1Cl)c1ccccn1	·	·	·	-3	·	14*	-39	25*
Cc1nc2ccccc2nc1N1CCCCC1	·	·	·	6	·	4	·	·
CC[C@@]12C(=O)N(c3cccc(F)c3)C(=O)N1[C@H](c1ccc(Cl)cc1)[C@@H]1C(=O)N(C3CCCCC3)C(=O)[C@@H]12	3	0	2	-4	6	9.0*	23*	15*
O=C(CSCC(=O)Nc1cccc2ccccc12)Nc1cccc2ccccc12	-1	0	1	0	-9	14*	23*	5
C=C(C)c1sc(-c2ccccc2)nc1C	-5	0	-1	·	-9	·	·	·
CCOC(=O)C1=C(O)/C(=C/c2cc(OC)c(OC)c(OC)c2)SC1=Nc1ccc(OC)cc1	2	-1	-6	-1	12	9.6*	17	11*
CCc1ccc(NC(=O)c2cc(S(=O)(=O)N3CCCC3)ccc2F)cc1	·	·	·	-3	·	2	·	·
C/C(=N\NC(=O)COc1ccc(C(C)(C)C)cc1)c1cc2ccccc2o1	-7	0	6	22	-30	9.5*	105*	39*
COc1ccc(C(=O)N2CCCC(C)(C(=O)NS(=O)(=O)C3CC3)C2)cc1 (stereo not drawn)	·	·	·	1	·	0	·	·
